The source made the active and inactive calls. No cut-off for these calls is given here.
Experiments:
[1] = biological target: GABA-A receptor; anion channel (Rattus norvegicus) (UniProt O09028+P15431+P18506+P18508+P19969+P20236+P23574+P23576+P28471+P28473+P30191+P62813+P63079+P63138+Q91ZM7+Q9ES14); test: Binding constant was determined by displacing potential to [3H]-diazepam binding in cerebral cortex homogenates of rat; assay type: tissue-based
Procedure, shortened: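 Wistar rat cerebral cortex homogenate incubated with compound and 2 nM [3H]diazepam at 0 °C for 60 min. Bound label trapped on glass filters and counted by scintillation. Ki = IC50/(1 + L/Kd).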

Mus musculus [2] = test: Effective dose against pentylenetetrazole intoxicity in mice administered through subcutaneous route; NE = no effect at dose 10 mg/kg; assay type: functional, organism-based; set-up: dose 10 mg/kg
Mus musculus [3] = test: Effective dose against tetrabenazine induced ptosis in mice administered subcutaneously; assay type: functional; conditions: sc
Procedure, shortened: (§1)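 Male DS mice, 20-27 g, groups of five. Compound given po or sc in saline or gum arabic at 0.1 mL/10 g. Tetrabenazine 50 mg/kg sc given 1, 4 or 24 h later. Ptosis scored 1-4 at 1 h after TBZ, with ridit transformation. Dose for 50% prevention by regression.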

Mus musculus [4] = test: Effective dose against pentylenetetrazole intoxicity in mice administered orally; assay type: functional; conditions: Mus musculus, po; read-out: ED50
Mus musculus [5] = test: Percent inhibition against tetrabenazine induced ptosis in mice administered orally at 50 mg/kg; assay type: functional; conditions: route oral; procedure, shortened: as §1
Mus musculus [6] = test: Effective dose against tetrabenazine induced ptosis in mice administered orally; assay type: functional; conditions: Mus musculus, po; read-out: ED50; procedure, shortened: as §1
Rattus norvegicus [7] = species on record: Rattus norvegicus; test: Inhibitory activity against uptake of [3H]norepinephrine into rat brain synaptosomes.; assay type: functional
Procedure, shortened: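 P2 synaptosomes from male Wistar rat cerebral cortex incubated with [3H]norepinephrine at 37 °C for 20 min, with compound at 5-6 concentrations. Stopped by Krebs-Henseleit dilution and glass-fibre filtration, then scintillation counting. IC50 taken as the concentration giving 50% uptake inhibition.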

Mus musculus [8] = test: Effective dose against pentylenetetrazole intoxicity in mice administered through subcutaneous route; NE = no effect at 10 mg/kg; assay type: functional, organism-based; set-up: dose 10 mg/kg
Mus musculus [9] = test: Effective dose against pentylenetetrazole intoxicity in mice administered orally; NE = no effect at 50 mg/kg; assay type: functional, organism-based; set-up: dose 50 mg/kg
Rattus norvegicus [10] = test: Effective dose against anticonflict effect in rats when administered through oral route; assay type: functional
Procedure, shortened: (§2)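 Wistar rats in groups of 5-8, Geller-Seifter conflict procedure. Rats trained to lever-press for food on a variable-interval 60-s schedule. Oral dosing. A dose counted positive when shocks exceeded 12 or shock ratio exceeded 4 over four consecutive tone periods. ED50 with 95% limits by probit.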

Mus musculus [11] = test: Percent inhibition against tetrabenazine induced ptosis in mice administered orally at 100 mg/kg; assay type: functional; conditions: route oral; procedure, shortened: as §1
Mus musculus [12] = test: Percent inhibition against pentylenetetrazole intoxicity in mice administered orally at 50 mg/kg; assay type: functional; conditions: route oral
Rattus norvegicus [13] = test: Percent inhibition was evaluated by their anticonflict effect in rats when administered through oral route at 32 mg/kg; assay type: functional; procedure, shortened: as §2
Mus musculus [14] = test: Effective dose against pentylenetetrazole intoxicity in mice administered through subcutaneous route;NE= no effect at 10 mg/kg; assay type: functional, organism-based; set-up: dose 10 mg/kg
Mus musculus [15] = test: Effective dose against pentylenetetrazole intoxicity in mice administered orally; NE = not effective at dose 50 mg/kg; assay type: functional, organism-based; set-up: dose 50 mg/kg
Mus musculus [16] = test: Effective dose against pentylenetetrazole intoxicity in mice administered subcutaneously; NE = not effective at dose 10 mg/kg; assay type: functional, organism-based; set-up: dose 10 mg/kg
Mus musculus [17] = test: Percent inhibition against tetrabenazine induced ptosis in mice administered subcutaneously at 50 mg/kg; assay type: functional; conditions: sc, route subcutaneous; procedure, shortened: as §1
Mus musculus [18] = test: Effective dose against pentylenetetrazole intoxicity in mice administered through subcutaneous route; assay type: functional; conditions: sc
Mus musculus [19] = test: Effective dose against pentylenetetrazole intoxicity in mice administered subcutaneously; NE= no effect at 100 mg/kg; assay type: functional, organism-based; set-up: dose 100 mg/kg
Mus musculus [20] = test: Effective dose against pentylenetetrazole intoxicity in mice administered orally; NE= no effect at 50 mg/kg; assay type: functional, organism-based; set-up: dose 50 mg/kg
Mus musculus [21] = test: Effective dose against pentylenetetrazole intoxicity in mice administered orally; NE = no effect at 200 mg/kg; assay type: functional, organism-based; set-up: dose 200 mg/kg
[22] = Acute toxicity was measured in mice after peroral administration; assay type: organism-based; conditions: mouse, in vivo, po
Procedure, shortened: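 Male DS mice, 20-26 g, given compound orally; mortality checked the day after treatment in groups of 10. LD50 by probit method, or by up-and-down method of Brownlee et al. (n = 5) where estimated.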

Rattus norvegicus [23] = test: Percent inhibition against anticonflict effect in rats when administered through oral route; at 32 mg/kg; assay type: functional; procedure, shortened: as §2
Rattus norvegicus [24] = test: Effective dose was evaluated by their anticonflict effect in rats when administered through oral route; assay type: functional; procedure, shortened: as §2

SMILES	K2 [1] [µM]	ED50 (Mus musculus [3]) [mg/kg]	ED50 (Mus musculus [4]) [mg/kg]	ED50 (Mus musculus [6]) [mg/kg]	further results
O=C1C(O)N=C(c2ccccc2F)c2ccccc2N1C1CCNCC1 (configuration not stated)	0.36	0.23			ED50 (Mus musculus [2]): inactive
O=C1CN=C(c2ccccc2F)c2cc(Cl)ccc2N1C1CCN(Cc2ccccc2)C1 (configuration not stated)	0.27		1.52		inhibition in vivo at 50 mg/kg (Mus musculus [5]): 58%
O=C1CN=C(c2ccccc2Cl)c2cc(F)ccc2N1C1CCNCC1	0.012		29.4	13.5	IC50 (Rattus norvegicus [7]): 877 nM
O=C1CN=C(c2ccccc2F)c2ccccc2N1C1CCNCC1	0.15	0.07			ED50 (Mus musculus [8]): inactive; ED50 (Mus musculus [9]): inactive
CN1CCC(N2C(=O)CN=C(c3ccccc3)c3cc(Br)ccc32)CC1	0.415		21.4	2.88	ED50 (Rattus norvegicus [10]): 17.4 mg/kg
CN1CCCC(N2C(=O)CN=C(c3ccccc3Cl)c3cc(Cl)ccc32)C1 (configuration not stated)	0.016		12		inhibition in vivo at 100 mg/kg (Mus musculus [11]): 21%
O=C1CN=C(c2ccccc2)c2cc(F)ccc2N1C1CCNCC1	2			0.39	inhibition in vivo at 50 mg/kg (Mus musculus [12]): 12.5%; IC50 (Rattus norvegicus [7]): 59 nM; inhibition in vivo at 32 mg/kg (Rattus norvegicus [13]): 60%
CN1CCC(N2C(=O)CN=C(c3ccccc3F)c3cc(N(C)C)ccc32)CC1	8.3	0.7			ED50 (Mus musculus [14]): inactive
CN(C)CCCN1c2ccccc2CCc2ccccc21 [IMIPRAMINE]		0.8		2.14	IC50 (Rattus norvegicus [7]): 85 nM
CN1CCC(N2C(=O)CN=C(c3ccccc3)c3ccccc32)CC1		0.26		0.38	ED50 (Mus musculus [15]): inactive; ED50 (Mus musculus [16]): inactive
CC(=O)N1CCC(N2C(=O)CN=C(c3ccccc3)c3ccccc32)CC1	1.5	3.25			ED50 (Mus musculus [2]): inactive
CN1CCC(N2C(=O)CN=C(c3ccccc3F)c3cc(Cl)ccc32)C1 (configuration not stated)	0.2		1.1	3.69	
CCOC(=O)N1CCC(N2C(=O)CN=C(c3ccccc3Cl)c3cc(Cl)ccc32)CC1	0.02		1.95		inhibition in vivo at 50 mg/kg (Mus musculus [17]): 16%
CCOC(=O)N1CCC(N2C(=O)CN=C(c3ccccc3F)c3cc(Cl)ccc32)CC1	0.038		9.09		ED50 (Mus musculus [18]): 11.1 mg/kg; inhibition in vivo at 50 mg/kg (Mus musculus [17]): 67%
O=C1CN=C(c2ccccc2)c2cc(Br)ccc2N1C1CCNCC1	0.57		38.8	0.76	IC50 (Rattus norvegicus [7]): 402 nM
O=C1CN=C(c2ccccc2Cl)c2cc(Cl)ccc2N1C1CCCNC1 (configuration not stated)	0.013		16.2		inhibition in vivo at 50 mg/kg (Mus musculus [5]): 57%
CN1CCC(N2C(=O)CN=C(c3ccccc3F)c3ccc(Cl)cc32)CC1	0.69				ED50 (Mus musculus [19]): inactive; inhibition in vivo at 50 mg/kg (Mus musculus [17]): 34%; ED50 (Mus musculus [20]): inactive
CN1CCC(N2C(=O)C(O)N=C(c3ccccc3F)c3cc(Cl)ccc32)CC1 (configuration not stated)	0.074		2.41	9.79	
O=C1CN=C(c2ccccc2)c2ccccc2N1C1CCNCC1	1.3	0.06		0.26	ED50 (Mus musculus [8]): inactive; ED50 (Mus musculus [21]): inactive; LD50 [22]: 1240 mg/kg; IC50 (Rattus norvegicus [7]): 29 nM; inhibition in vivo at 32 mg/kg (Rattus norvegicus [23]): 20%
CN1CCC(N2C(=O)CN=C(c3ccccc3F)c3cc(Br)ccc32)CC1	0.049	2.45	1.61	3.85	ED50 (Mus musculus [18]): 0.79 mg/kg; ED50 (Rattus norvegicus [24]): 1.23 mg/kg
